Measured values as given in PubChem BioAssay AID1916 (Vanderbilt High Throughput Screening Facility, 2009).
The source made the active and inactive calls. The rule behind the calls is not given here.

Target: ATP-sensitive inward rectifier potassium channel 1 (Homo sapiens) (UniProt P48048)
Experiment: ROMK (Kir1.1) channel inhibitors among analogs, SAR follow-up, Tet-inducible ROMK cells, thallium flux, FluoZin2 (AID 1916)
Conditions: thallium flux FluoZin2 fluorescence; for % TPNQ activity: at 1 mM (top of the series)
Procedure, shortened: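 Test system: Tet-inducible ROMK-expressing cells, induced overnight in serum-free medium / Dosing: 11-point compound series in threefold dilution steps / Timing: 20 min room-temperature dye loading, 20 min compound preincubation / Technique: FluoZin2 thallium flux fluorescence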

Sequence of ATP-sensitive inward rectifier potassium channel 1 (Homo sapiens) (P48048 whole entry, looked up): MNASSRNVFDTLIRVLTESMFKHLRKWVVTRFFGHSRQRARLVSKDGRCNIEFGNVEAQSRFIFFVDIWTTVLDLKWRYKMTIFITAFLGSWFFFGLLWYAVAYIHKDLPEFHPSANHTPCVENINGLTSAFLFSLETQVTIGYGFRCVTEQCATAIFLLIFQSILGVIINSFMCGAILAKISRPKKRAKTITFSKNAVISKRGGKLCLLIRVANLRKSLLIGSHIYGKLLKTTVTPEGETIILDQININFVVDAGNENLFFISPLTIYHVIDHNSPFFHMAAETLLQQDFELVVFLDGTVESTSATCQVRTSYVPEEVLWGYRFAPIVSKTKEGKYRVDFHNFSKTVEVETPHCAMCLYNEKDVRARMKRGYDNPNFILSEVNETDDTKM

FC(F)(F)c1cccc(CN2CCOCCOCCN(Cc3cccc(C(F)(F)F)c3)CCOCC2)c1
IC50: 30.6 µM

N#Cc1ccccc1CN1CCOCCOCCN(Cc2ccccc2C#N)CCOCC1
IC50: 8.53 µM

N#Cc1cc(CN2CCOCCOCCN(Cc3ccc(F)c(C#N)c3)CCOCC2)ccc1F
% TPNQ activity: 14.7%

COc1cc(CN2CCOCCOCCN(Cc3cc(OC)cc(OC)c3)CCOCC2)cc(OC)c1
IC50: 37.6 µM

CSc1ccc(CN2CCOCCOCCN(Cc3ccc(SC)cc3)CCOCC2)cc1
% TPNQ activity: inactive

COc1cccc(CN2CCOCCOCCN(Cc3cccc(OC)c3)CCOCC2)c1
IC50: 25.2 µM

CN(C)c1ccc(CN2CCOCCOCCN(Cc3ccc(N(C)C)cc3)CCOCC2)cc1
IC50: inactive

FC(F)(F)c1cc(CN2CCOCCOCCN(Cc3cc(C(F)(F)F)cc(C(F)(F)F)c3)CCOCC2)cc(C(F)(F)F)c1
IC50: 24.3 µM

Clc1ccc(CN2CCOCCOCCN(Cc3ccc(Cl)cc3)CCOCC2)cc1
IC50: inactive

COc1ccc(CN2CCOCCOCCN(Cc3ccc(OC)nc3)CCOCC2)cn1
% TPNQ activity: 43.4%

COc1ccc(CN2CCOCCOCCN(Cc3ccc(OC)cc3)CCOCC2)cc1
IC50: inactive

Oc1ccccc1CN1CCOCCOCCN(Cc2ccccc2O)CCOCC1
IC50: inactive

O=[N+]([O-])c1ccc(CN2CCOCCOCCN(Cc3ccc([N+](=O)[O-])cc3)CCOCC2)cc1
IC50: 14.2 µM

COc1ccccc1CN1CCOCCOCCN(Cc2ccccc2OC)CCOCC1
IC50: inactive

CC(C)c1ccc(CN2CCOCCOCCN(Cc3ccc(C(C)C)cc3)CCOCC2)cc1
IC50: inactive

Cc1ccccc1CN1CCOCCOCCN(Cc2ccccc2C)CCOCC1
IC50: 13.3 µM

COC(=O)c1ccc(CN2CCOCCOCCN(Cc3ccc(C(=O)OC)cc3)CCOCC2)cc1
IC50: 32.6 µM

O=[N+]([O-])c1ccccc1CN1CCOCCOCCN(Cc2ccccc2[N+](=O)[O-])CCOCC1
IC50: 6.62 µM

N#Cc1cccc(CN2CCOCCOCCN(Cc3cccc(C#N)c3)CCOCC2)c1
IC50: 0.324 µM

Cc1ccsc1CN1CCOCCOCCN(Cc2sccc2C)CCOCC1
IC50: 19.7 µM
